Activity calls are given as the source filed them. The calls are words filed in the database; no cut-off is given here.
Assays:
[1] = Inhibition of rat serum BuChE using butyrylthiocholine chloride as substrate after 15 mins by Ellman's method
Summary of the method: (§1)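 Ellman assay. Equine serum or rat serum BuChE pre-incubated with test compound at various concentrations (DMSO <1%) in 0.1 M phosphate buffer pH 8.0 for 15 min at 37°C. DTNB (0.2%) added, absorbance read at 412 nm. Inhibition % = (1−Ai/Ac)×100. IC50 is the mean of three independent experiments, each run in triplicate.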

[2] = Selectivity index, ratio of IC50 for equine serum BuChE to IC50 for electric eel AChE
[3] = species: Homo sapiens; experiment: Selectivity index, ratio of IC50 for recombinant human MAO-B to IC50 for recombinant human MAO-A
[4] = species: Rattus norvegicus; experiment: Selectivity index, ratio of IC50 for rat serum BuChE to IC50 for 5% rat cortex homogenate AChE
[5] = target: Acetylcholinesterase (Electrophorus electricus, UniProt O42275); experiment: Inhibition of electric eel AChE using acetylthiocholine chloride as substrate after 15 mins by Ellman's method
Chain of Acetylcholinesterase (Electrophorus electricus, UniProt O42275) (O42275 whole entry): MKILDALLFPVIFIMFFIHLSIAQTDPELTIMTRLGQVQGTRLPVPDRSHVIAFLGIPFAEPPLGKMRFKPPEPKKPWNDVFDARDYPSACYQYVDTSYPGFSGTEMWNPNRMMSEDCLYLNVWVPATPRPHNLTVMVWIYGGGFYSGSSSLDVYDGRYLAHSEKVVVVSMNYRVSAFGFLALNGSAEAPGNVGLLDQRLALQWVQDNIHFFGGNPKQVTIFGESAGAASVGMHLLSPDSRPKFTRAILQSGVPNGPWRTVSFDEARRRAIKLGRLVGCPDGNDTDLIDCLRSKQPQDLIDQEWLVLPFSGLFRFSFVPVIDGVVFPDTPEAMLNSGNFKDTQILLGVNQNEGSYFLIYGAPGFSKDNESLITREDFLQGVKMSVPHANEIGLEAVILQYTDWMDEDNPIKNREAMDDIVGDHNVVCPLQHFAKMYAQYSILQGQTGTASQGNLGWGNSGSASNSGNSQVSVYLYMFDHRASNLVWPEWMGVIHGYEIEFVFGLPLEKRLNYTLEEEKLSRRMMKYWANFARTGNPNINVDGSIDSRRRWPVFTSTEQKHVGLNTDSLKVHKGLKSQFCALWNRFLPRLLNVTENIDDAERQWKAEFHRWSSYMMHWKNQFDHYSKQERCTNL

[6] = tested on: PC-12; experiment: Cytotoxicity against rat PC12 cells assessed as decrease in cell viability up to 10 uM after 24 hrs by MTT assay; assay type: cell-based; conditions: pc-12, 24 h
[7] = target: T1, Acetylcholinesterase (Rattus norvegicus, UniProt P37136)
T1 sequence (P37136 whole entry): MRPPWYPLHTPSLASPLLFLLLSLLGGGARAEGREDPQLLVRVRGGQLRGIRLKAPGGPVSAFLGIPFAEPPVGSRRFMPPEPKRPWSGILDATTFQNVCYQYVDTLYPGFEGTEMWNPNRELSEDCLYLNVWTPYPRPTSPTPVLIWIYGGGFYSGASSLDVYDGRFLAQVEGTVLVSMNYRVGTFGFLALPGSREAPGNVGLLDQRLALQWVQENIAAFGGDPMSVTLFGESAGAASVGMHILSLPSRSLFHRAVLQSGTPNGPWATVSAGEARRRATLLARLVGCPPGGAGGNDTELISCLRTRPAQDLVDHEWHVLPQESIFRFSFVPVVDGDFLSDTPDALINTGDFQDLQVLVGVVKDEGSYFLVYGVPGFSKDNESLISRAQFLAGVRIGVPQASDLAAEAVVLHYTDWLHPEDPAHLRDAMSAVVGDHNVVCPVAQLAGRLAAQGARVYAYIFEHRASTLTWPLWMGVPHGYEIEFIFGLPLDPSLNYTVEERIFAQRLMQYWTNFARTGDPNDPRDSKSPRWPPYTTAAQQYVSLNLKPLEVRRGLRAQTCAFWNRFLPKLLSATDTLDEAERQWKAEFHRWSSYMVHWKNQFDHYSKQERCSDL

[8] = physchem; conditions: PAMPA
[9] = target: T2, Amine oxidase [flavin-containing] A (Homo sapiens, UniProt P21397); experiment: Inhibition of recombinant human MAO-A expressed in baculovirus infected BTI insect cells using kynuramine as substrate after 30 mins by fluorescence assay
T2 sequence (P21397 whole entry): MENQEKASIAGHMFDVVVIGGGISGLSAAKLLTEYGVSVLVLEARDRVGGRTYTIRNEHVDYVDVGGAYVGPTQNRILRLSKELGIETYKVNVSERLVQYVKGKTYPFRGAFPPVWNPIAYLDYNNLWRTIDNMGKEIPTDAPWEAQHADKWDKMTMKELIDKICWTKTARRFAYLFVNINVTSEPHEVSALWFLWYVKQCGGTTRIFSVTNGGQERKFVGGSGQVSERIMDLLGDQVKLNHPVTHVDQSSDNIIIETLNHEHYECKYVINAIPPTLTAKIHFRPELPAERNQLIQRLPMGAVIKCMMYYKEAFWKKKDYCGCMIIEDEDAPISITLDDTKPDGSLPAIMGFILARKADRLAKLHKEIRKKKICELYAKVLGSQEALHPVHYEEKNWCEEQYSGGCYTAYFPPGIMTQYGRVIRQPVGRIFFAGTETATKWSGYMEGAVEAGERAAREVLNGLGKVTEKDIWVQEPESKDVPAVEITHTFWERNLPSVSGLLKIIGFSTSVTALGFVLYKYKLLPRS

[10] = target: Acetylcholinesterase (Electrophorus electricus) (UniProt O42275); experiment: Mixed type inhibition of electric eel AChE using acetylthiocholine iodide as substrate up to 1 uM preincubated for 15 mins followed by substrate addition by Lineweaver-Burk plot analysis
Chain of Acetylcholinesterase (Electrophorus electricus) (O42275 24-633 limits assumed): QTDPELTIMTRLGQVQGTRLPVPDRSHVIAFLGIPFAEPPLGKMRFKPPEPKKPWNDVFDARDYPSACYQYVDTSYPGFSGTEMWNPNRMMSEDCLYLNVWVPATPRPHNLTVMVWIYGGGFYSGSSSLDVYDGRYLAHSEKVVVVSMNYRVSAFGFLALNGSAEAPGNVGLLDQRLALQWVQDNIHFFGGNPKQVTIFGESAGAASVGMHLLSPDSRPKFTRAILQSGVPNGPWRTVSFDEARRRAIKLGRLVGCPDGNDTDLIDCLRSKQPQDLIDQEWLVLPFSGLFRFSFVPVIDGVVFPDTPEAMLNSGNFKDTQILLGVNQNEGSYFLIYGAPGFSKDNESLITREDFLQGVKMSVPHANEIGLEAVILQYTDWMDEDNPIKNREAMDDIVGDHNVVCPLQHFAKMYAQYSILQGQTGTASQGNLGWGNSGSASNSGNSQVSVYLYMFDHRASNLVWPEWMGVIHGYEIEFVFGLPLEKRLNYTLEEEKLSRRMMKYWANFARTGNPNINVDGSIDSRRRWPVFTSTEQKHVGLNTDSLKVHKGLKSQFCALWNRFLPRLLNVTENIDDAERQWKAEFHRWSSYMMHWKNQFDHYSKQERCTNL
Summary of the method: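 Purified Electrophorus electricus AChE (0.5 units/mL) in 0.1 M phosphate buffer pH 8.0 with 0.2% DTNB. Three inhibitor concentrations pre-incubated with enzyme for 15 min at 37°C, then acetylthiocholine iodide added at varying concentrations. Hydrolysis followed at 412 nm; no-inhibitor controls run in parallel. Weighted least-squares double-reciprocal analysis; Ki taken from the x-intercept of a secondary slope replot.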

[11] = tested on: PC-12; experiment: Cytotoxicity against rat PC12 cells assessed as decrease in cell viability at 100 uM after 24 hrs by MTT assay; assay type: cell-based; conditions: pc-12, 24 h
[12] = target: Cholinesterase (Equus caballus, UniProt P81908); experiment: Inhibition of equine serum BuChE using butyrylthiocholine chloride as substrate after 15 mins by Ellman's method; summary of the method: as §1
Chain of Cholinesterase (P81908 whole entry): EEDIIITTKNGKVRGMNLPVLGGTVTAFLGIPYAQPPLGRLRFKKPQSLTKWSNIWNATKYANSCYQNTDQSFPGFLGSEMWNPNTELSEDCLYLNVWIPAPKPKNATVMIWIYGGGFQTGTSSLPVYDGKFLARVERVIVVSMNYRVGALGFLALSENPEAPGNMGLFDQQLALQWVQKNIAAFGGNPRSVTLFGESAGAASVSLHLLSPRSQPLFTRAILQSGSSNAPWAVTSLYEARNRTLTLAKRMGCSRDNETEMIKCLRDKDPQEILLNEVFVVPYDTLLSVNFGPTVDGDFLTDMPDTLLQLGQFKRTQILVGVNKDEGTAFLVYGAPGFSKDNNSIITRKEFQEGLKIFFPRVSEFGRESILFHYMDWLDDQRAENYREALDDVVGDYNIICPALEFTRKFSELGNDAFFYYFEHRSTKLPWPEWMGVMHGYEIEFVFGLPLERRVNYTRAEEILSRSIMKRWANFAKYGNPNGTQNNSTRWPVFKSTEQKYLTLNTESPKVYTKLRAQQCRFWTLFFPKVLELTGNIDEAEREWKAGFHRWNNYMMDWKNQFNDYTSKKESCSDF

[13] = target: T3, Amine oxidase [flavin-containing] B (Homo sapiens, UniProt P27338); experiment: biochemical; assay type: cell-based
T3 sequence (P27338 whole entry): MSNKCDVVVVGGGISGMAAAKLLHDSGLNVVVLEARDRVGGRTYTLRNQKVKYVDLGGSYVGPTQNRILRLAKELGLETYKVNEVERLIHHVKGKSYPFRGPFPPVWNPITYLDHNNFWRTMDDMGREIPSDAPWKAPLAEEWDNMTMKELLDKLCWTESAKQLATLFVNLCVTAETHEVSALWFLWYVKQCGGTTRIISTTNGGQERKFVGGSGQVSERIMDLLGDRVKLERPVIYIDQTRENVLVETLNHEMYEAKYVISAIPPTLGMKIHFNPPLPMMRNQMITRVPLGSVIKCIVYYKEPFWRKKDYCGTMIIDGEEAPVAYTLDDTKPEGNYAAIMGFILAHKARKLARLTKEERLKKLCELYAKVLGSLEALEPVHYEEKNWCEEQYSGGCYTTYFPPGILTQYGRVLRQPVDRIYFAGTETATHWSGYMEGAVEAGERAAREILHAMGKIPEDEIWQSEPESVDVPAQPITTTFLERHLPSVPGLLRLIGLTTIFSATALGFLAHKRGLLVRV

In the case of `O=C1CCc2ccc(OCCCCCCN3CCC(Cc4ccccc4)CC3)cc2N1`, the IC50 [1] is reported as 3600 nM, the Ratio IC50 [2] is reported as 4.1 and the Ratio IC50 [3] is reported as 4.7. The Ratio IC50 [4] was 1.9, the IC50 [5] was 560 nM and the Activity [6] was “Non-Toxic”. It also gave an IC50 [7] of 1900 nM, a Papp at 18 h, 100 ug/ml [8] of 25.6 ×10⁻⁶ cm/s and an IC50 [9] of 300 nM. The inhibition [10] was “Active”, the Activity [11] was 87.3% and the IC50 [12] was 2300 nM. For the same compound, the IC50 [13] was 1400 nM.

Reference: ChEMBL document CHEMBL4033676, “Design, synthesis and biological evaluation of 3,4-dihydro-2(1H)-quinoline-O-alkylamine derivatives as new multipotent cholinesterase/monoamine oxidase inhibitors for the treatment of Alzheimer's disease” (Bioorg Med Chem, 2017)
